Insulin prom up: insulin promoter activators in MIN6 cells, imaging, high-content screening, mouse beta cells; MIN6 insulin promoter-GFP reporter; stronger effect = higher value; z-score at 5 µM; 190,000 tested, 0.3% active; AID 1625, 2009;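 active = z-score above 3 at 5 µM with at least 500 cells counted in the well; inconclusive = wells under 500 cells, flagged as cytotoxic or low count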
Yeast growth inh: growth inhibitors of yeast BB579 in restrictive medium, primary screen, yeast lifespan-shortening project, S. cerevisiae | OD615, 48 h | inhibition, % at 10 µM | 140,000 tested, 0.51% active;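 active = inhibition above a set limit, 3 SD over the mean compound inhibition, cut at about 44% in these data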
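Detection: OD615 turbidity measurement; Material: Saccharomyces cerevisiae DeaD strain BB579, replicative lifespan model yeast; Timing: 48 h exposure, 30 °C; Doses: single 10 µM dose; Medium: CSMM-D restrictive synthetic medium containing dextrose (glucose); Controls: amphotericin B at 10 µg/mL as positive control.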
Yeast life ext: compounds extending yeast replicative lifespan, primary screen, S. cerevisiae, OD615; 130,000 tested, 0.68% active; S. cerevisiae growth with nicotinamide; deaD strain in restrictive glucose medium; inhibition of the nicotinamide effect, % at 10 µM;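 active = inhibition above a set limit, placed 3 SD over the median of all compounds, cut at about 26% in these data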
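Buffer or medium: CSMM-D glucose medium, restrictive; test system: modified budding yeast, DeaD strain; compound: single dose 10 µM compound, 0.25% DMSO; schedule: culture preincubation 4 h, compound exposure 48 h, both 30 °C; detection: optical density (absorbance) at 615 nm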
Insulin prom inh: inhibitors of insulin promoter-driven GFP, primary screen, imaging, TRM-6 cells (human fetal islet line), eGFP reporter, cell count; 130,000 tested, 0.9% active; reporter expression induced with tamoxifen; inhibition, % at 2 µM;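 active = inhibition above the mean plus 3 SD, with well images judged a real hit on visual review, cut at about 60% in these data, passing the limit was not always enough; inconclusive = inhibition over the cutoff but images rejected on review; inactive = inhibition not above the cutoff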
RAM inhibit: inhibitors of the yeast RAM network, primary screen, dse1pr::URA3 reporter, 5-FOA selection; S. cerevisiae dse1pr::URA3 reporter, 5-FOA growth OD615, 2 d; analog-sensitive cbk1-as2 kinase mutant strain; inhibition, % at 50 µM; 190,000 tested, 1.8% active; AID 868, 2007;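 active = inhibition above a set limit, 3 SD over mean compound inhibition, cut at about 8.4% in these data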;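 note: inhibition rescues growth on 5-FOA so higher OD means more RAM inhibition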
Numbers stand for hits; i = inactive; ? = inconclusive; nt = no result shown; + = active, no number; ! = not confirmed by another sample. Sampled rows, rich in hits. Any-hit rate of the full collection: about 3.1%.

SMILES	Insulin prom up	Yeast growth inh	Yeast life ext	Insulin prom inh	RAM inhibit
CCOC(=O)c1nn(-c2ccc(F)cc2)c2nc(-c3ccccc3)c(C#N)c(=O)n12	i	i	27	i	i
CC(C)(CO)NC(=O)C12CC3CC(CC(Br)(C3)C1)C2	i	nt	nt	nt	nt
O=C(O)c1ccccc1C(=O)N1CCN(c2cccc(Cl)c2)CC1	nt	i	i	i	i
Cc1cc(C(C)C)n2c(nc3ccccc32)c1C#N	i	nt	nt	nt	i
CCOc1ncccc1C(=O)Nc1cccc(-c2nnc3n2CCCCC3)c1	i	nt	nt	nt	i
COc1ccc(C2CC(c3cccs3)=NN2C(=O)CSc2nc3c(cnn3-c3ccccc3)c(=O)[nH]2)cc1 (configuration not stated)	i	i	i	i	i
Cc1onc(-c2ccccc2Cl)c1C(=O)O/N=C(\N)c1ccc([N+](=O)[O-])o1	i	nt	nt	nt	nt
CCC1(C)Cc2nc3[nH]c(=S)n(-c4ccccc4C)c(=O)c3cc2CO1 (configuration not stated)	i	nt	nt	nt	nt
O=C(NCc1ccccc1)c1cccc(COc2ccccc2Cl)c1	i	i	i	nt	8.6
O=C(CCN1C(=O)c2ccccc2C1=O)Nc1ccc(-c2nc3ccccc3s2)cc1	i	i	i	i	8.9
Cc1cc(N2C(=O)CC(Cc3ccccc3)C2=O)no1 (configuration not stated)	i	i	+	i	i
O=C1CS/C(=N/N=C/c2c[nH]c3ccccc23)N1	i	nt	nt	nt	nt
O=C(OCC#CCSc1nnc(-c2ccncc2)o1)c1cccs1	i	i	i	i	i
CCOC(=O)N1CCC(=C2c3ccc(Cl)cc3CCc3cccnc32)CC1	i	i	33	i	i
COc1cccc(OC)c1C(=O)Nc1cc(C)nn1-c1nc2ccccc2[nH]1	i	nt	nt	68	i
CN(C)C(/C=C/Nc1ccc(Br)cc1)=C(C#N)C#N	i	nt	nt	nt	i
O=C(Nc1ccc(-c2nc3ccccc3[nH]2)cc1)c1ccco1	i	i	i	nt	9.5
COc1ccc(-c2cc(C(=O)Nc3nc4c(C)cccc4s3)c3ccccc3n2)cc1OC	i	i	i	i	8.6
CN(C)S(=O)(=O)c1cccc(NC(=O)c2cc3c(=O)n4ccccc4nc3s2)c1	i	i	i	nt	i
O=C(CSc1nc2ccc([N+](=O)[O-])cc2[nH]1)NCCc1ccccc1	nt	i	i	i	i
CC/C(=N\OC(=O)c1ccc(OC(C)C)cc1)c1ccc(C)cc1	nt	i	i	i	i
COCCNC(=O)CSc1c2c(nc3ccc(Cl)cc13)CCCC2	nt	nt	nt	nt	i
CCOC(=O)N1CCN(Cc2ccc(O)c3ncccc23)CC1	i	nt	nt	nt	i
COc1ccccc1OCCn1cc(C(=O)c2ccco2)c2ccccc21	i	i	i	i	8.8
O=C(Nc1cccc([N+](=O)[O-])c1)c1ccc2ccccc2c1O	i	nt	nt	nt	nt
SMILES	Insulin prom up	Yeast growth inh	Yeast life ext	Insulin prom inh	RAM inhibit
Cc1ccc(-c2cc(-c3ccccc3)nc(Cl)n2)cc1	i	i	i	nt	9.4
Cc1onc(-c2c(Cl)cccc2Cl)c1C(N)=S	i	nt	nt	i	i
COc1ccc(CN(C(=O)c2ccco2)c2ccccc2)cc1	nt	i	nt	i	i
COC(=O)C1CCN(C(=O)COC(=O)CCc2nc3ccccc3c(=O)[nH]2)CC1	i	i	i	i	i
CCCCCC[n+]1c(-c2ccc(Cl)cc2Cl)csc1Nc1ccccc1	i	i	i	nt	9.0
Cc1cc(/C=N/n2cnnc2)c(C)n1-c1ccc(OCc2ccc(Cl)cc2Cl)cc1	nt	46	i	i	i
Sc1oc(-c2ccccc2)cc1C=Nc1ccccc1	i	i	i	i	i
Cc1ccc(OCc2nnc(SCC(=O)c3ccccc3)n2-c2ccccc2)cc1	nt	i	nt	i	9.4
O=C(Nc1ccc2nc(-c3ccccc3)[nH]c2c1)c1cccs1	nt	i	i	76.7	i
O=c1oc2ccccc2c(O)c1/C=C1\C=Nc2ccccc21	nt	86	i	i	i
COc1cc(OC)c(NC(=O)c2ccoc2C)cc1Cl	i	i	i	71	i
CCOc1cc(C2c3c(oc4cc(C)c(Cl)cc4c3=O)C(=O)N2Cc2ccco2)ccc1O (configuration not stated)	i	i	i	i	8.4
Cc1cc(NC(=O)c2ccccc2-c2ccccc2C(=O)O)no1	i	i	i	64	i
CCOC(=O)C1=C(C)N2C(=C(C#N)[C@@H]1c1ccc(C(=O)OC)cc1)SC[C@@]2(O)C(C)(C)C	i	i	i	nt	i
COC(=O)c1cc(NC(=O)N2c3ccccc3Sc3ccccc32)cc(C(=O)OC)c1	nt	i	i	i	9.8
Cn1nnnc1SCC(=O)Nc1cc(S(=O)(=O)N2CCCC2)ccc1Cl	i	nt	nt	i	i
CCNCCNC(=O)c1c(O)c2ccccc2n(CC)c1=O	i	i	i	nt	i
CCOC(=O)N1CCN(C(=O)Cn2nc(C)c3sc4ccccc4c3c2=O)CC1	i	44.6	i	nt	i
O=[N+]([O-])c1ccc2nc(SCc3ccccc3Cl)sc2c1	i	i	i	nt	9.6
COCCNCC(=O)N1CCCCCC1	i	nt	nt	i	i
O=C1C=CCC(/C=C/c2ccccc2)O1 (configuration not stated)	i	i	41	i	i
O=S(=O)(Cc1ccccc1)NCc1cccnc1	i	45	i	i	i
CCCOc1ccccc1Cn1c(=O)oc2ccc(C)cc21	i	i	i	i	i
CC(Oc1ccc(Cl)cc1Cl)C(=O)NC1=NN(c2ccccc2)C(=O)C1 (configuration not stated)	i	98	i	nt	i
COc1ccc(C(=O)N/N=C/c2cccc3cccnc23)cc1	i	i	i	nt	i
SMILES	Insulin prom up	Yeast growth inh	Yeast life ext	Insulin prom inh	RAM inhibit
Cc1ccccc1Cc1c(C)nc2c(C(=O)NCc3ccco3)cnn2c1C	i	i	i	nt	10
CCCCCn1c(=O)c(C(=O)OCC)c(O)c2ccccc21	i	i	i	nt	9.0
COc1cccc(NC(=O)NCc2ccccc2F)c1	i	nt	nt	i	i
COc1cccc(-c2cc(C(=O)N3CC4(C)CC3CC(C)(C)C4)no2)c1 (configuration not stated)	i	i	i	nt	10
O=C(NC1CCCCC1)C(c1ccncc1)N(CC1CCCO1)C(=O)C(F)(F)F (configuration not stated)	i	i	i	90.0	i
Cc1ccc(OCCCCn2ccnc2)c(Cl)c1	i	i	i	73	i
COc1ccc(C(=O)O)cc1F	i	i	i	78.6	i
Cc1cc(N=Nc2ccccc2)c(NCC(O)C(O)C(O)CO)cc1C (configuration not stated)	i	nt	nt	82	10
O=C(NC(=S)Nc1ccc(N2CCOCC2)cc1)c1ccccc1	i	nt	nt	nt	i
